Paper PMC7771250 (ACS Infectious Diseases, 2020)
Where two headings read alike, the source gives them in different places.

What was measured:
[1] = system: Vero E6 cells; conditions: Vero E6, OpenData Portal screening data, Figure S14; cited from earlier work
[2] = system: SARS-CoV-2; conditions: Vero E6, OpenData Portal screening data, Figure S14; cited from earlier work
[3] = system: SARS-CoV-2; conditions: similar CPE assay with SARS-CoV-2 in Vero E6 cells; cited from earlier work
[4] = system: Vero E6 cells; conditions: for cell toxicity in the CPE counter assay: Vero E6, up to 30.0 μM; for CC50: read-out: CPE CC50, uninfected Vero E6, 72 h; for cytotoxicity (reduction of cell viability): at 30.0 μM
[5] = cited from earlier work; for T1/2: 85 (chloroquine)
[6] = in vitro; conditions: human
[7] = system: SARS-CoV-2 spike pseudotyped particle (PP); test: microbe, parasite or virus in culture; assay type: cell-based; conditions: Severe acute respiratory syndrome coronavirus 2, HEK-293T, 48 h, read-out: PP EC50
[8] = system: SARS-CoV-2; test: microbe, parasite or virus in culture; assay type: cell-based, SARS CoV-2 (USA_WA1/2020); conditions: Severe acute respiratory syndrome coronavirus 2, Vero C1008, 72 h, read-out: CPE EC50, Vero E6, 72 h; table: mean ± confidence interval
[9] = system: LC3B; test: LC3B immunostaining autophagy assay, average of four cell lines; assay type: cell-based; conditions: for EC50: 16 h, read-out: autophagy EC50
[10] = system: Vero E6 cells; conditions: drug-repurposing screen in Vero E6 cells; cited from earlier work
[11] = system: acidic organelles; test: LysoTracker Deep Red staining in Vero E6 cells; assay type: cell-based, monkey
[12] = system: LC3B; test: LC3B immunostaining autophagy assay in Vero E6 cells; assay type: cell-based, monkey; conditions: Vero E6, about 16 h; for LC3B spot accumulation: 50 to 0.02 μM
How it was run: (§1)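 Cells were seeded overnight to 60% confluence and dosed at 8 points, 1:3 from 50 μM to 0.02 μM. They were fixed in ice-cold methanol for 10 min at −30 °C, blocked, and stained with rabbit anti-LC3B for 2 h at RT, AlexaFluor-647 anti-rabbit for 1 h, and Hoechst. Six fields per well were imaged. Spot count was normalized to DMSO (0%) and a reference (100%). Points with viability below 20% were excluded.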

[13] = system: Vero E6 cells; test: Cell; assay type: cell-based, monkey
[14] = cited from earlier work
[15] = system: LC3B; test: LC3B immunostaining autophagy assay in Huh-7.5 cells; assay type: cell-based, human
How it was run: as §1

[16] = system: human bronchial epithelial cells; conditions: LDH release, 24 and 96 h
[17] = system: SARS-CoV-2; assay type: cell-based; conditions: EpiAirway, positive control

## CO/C1=C\C(C)=C\[C@@H](C)[C@@H](O)[C@@H](C)C/C(C)=C/C=C/[C@H](OC)[C@@H]([C@@H](C)[C@@H](O)[C@H](C)[C@@]2(O)C[C@@H](O)[C@H](C)[C@@H](C(C)C)O2)OC1=O [Bafilomycin A1]
[1]
  cytotoxicity: highly cytotoxic
[2]
  SARS-CoV-2 CPE inhibition: able to block SARS-CoV-2 CPE at nontoxic nanomolar concentrations

## CC(C)(O)CNc1ncc(-c2ccnc(Nc3ccnc(Cl)c3)n2)c(CC2CC2)n1 [VPS34-IN-1]
[1]
  cytotoxicity: cytotoxicity was observed at higher concentrations
[2]
  SARS-CoV-2 CPE inhibition: potently inhibited the SARS-CoV-2 CPE at concentrations that were not cytotoxic

## CCN(CC)CCCC(C)Nc1ccnc2cc(Cl)ccc12 (centres unmarked) [chloroquine]
[3]
  EC50: 42 µM
[4]
  cell toxicity in the CPE counter assay: no associated cell toxicity
  CC50: > 30 µM
[5]; 86 (hydroxychloroquine)
  T1/2: 30 to 60 days
[5]
  plasma bound: 50–70%
[6]
  CC50: 12 ± 0.51 µM
[7]
  EC50: 1.37 ± 0.1 µM
[8]
  EC50: 2.01 µM
[9]
  EC50: 3.29 ± 1.86 µM

## CN(C)CCCN1c2ccccc2CCc2ccc(Cl)cc21 [clomipramine]
[10]
  CC50: > 30 µM
[4]; Vero E6
  cytotoxicity (reduction of cell viability): less than 20%
[4]
  CC50: > 30 µM
[5]
  Vd: high Vd
[6]
  CC50: 18.6 ± 0.29 µM
[11]
  LysoTracker staining: dramatic elevations in LysoTracker relative spot intensity
[12]; normalized to DMSO (0%) and CQ (100%)
  increase of LC3B spot count: 40%
[13]; Vero E6, at 50 μM
  cytotoxicity on the basis of nuclei counts: not cytotoxic
[9]; Vero E6, HeLa, HEK293T, Huh-7.5
  LC3B increase across the cell lines: effective in increasing LC3B in all cell lines except for Vero E6

## CCN(CC)CCNc1ccc(CO)c2sc3ccccc3c(=O)c12 [hycanthone]
[4]; Vero E6
  cytotoxicity (reduction of cell viability): ~100%
[6]
  CC50: 11.7 ± 0.49 µM
[14]; monkey
  absorption: well-absorbed in monkey
[14]; species not given, human data lacking
  T1/2: 0.12 to 0.21 days
[12]
  LC3B spot accumulation: maximal spot counts
[7]
  EC50: 1.88 ± 0.08 µM
[13]; Vero E6, at 50 μM
  cells killed: approximately 60%
[8]
  EC50: 5.79 ± 0.26 µM
[9]
  EC50: 7.35 ± 4.7 µM

## CCN(CCO)CCCC(C)Nc1ccnc2cc(Cl)ccc12 (centres unmarked) [hydroxychloroquine]
[3]
  EC50: 9.21 µM
[4]
  cell toxicity in the CPE counter assay: no associated cell toxicity
  CC50: > 30 µM
[5]; 86 (hydroxychloroquine)
  T1/2: ~40 days
[5]; ref 82 (clomipramine), 86 (hydroxychloroquine)
  absorption: rapid and complete absorption
[6]
  CC50: 16.7 ± 20.3 µM
[7]
  EC50: 2.19 ± 0.07 µM
[8]
  EC50: 4.47 µM
[9]
  EC50: 6.55 ± 6.67 µM

## OC(c1cc(C(F)(F)F)nc2c(C(F)(F)F)cccc12)C1CCCCN1 (centres unmarked) [mefloquine]
[10]
  CC50: > 18.5 µM
[3]
  EC50: 7.11 µM
[4]; at 15.0 to 30.0 μM, Vero E6
  cytotoxicity: 100%
[6]
  CC50: 5.4 ± 0.01 µM
[11]
  LysoTracker staining: dramatic elevations in LysoTracker relative spot intensity
[12]
  LC3B spot accumulation: ineffective at inducing LC3B spot accumulation
[7]
  EC50: 8.84 ± 0.64 µM
[13]; Vero E6, at 50 μM
  cytotoxicity on the basis of nuclei counts: completely toxic
[13]; Vero E6, highest concentration (50 μM)
  toxicity in the LysoTracker assay: toxic at the highest concentration
[8]
  EC50: 3.85 ± 0.24 µM
[15]; Homo sapiens, Huh7.5, read-out: autophagy EC50
  EC50: 7.3 µM
[15]; Huh-7.5
  LC3B spot counts: increased LC3B spot counts even at low concentrations

## CCC(CC)COC(=O)[C@H](C)N[P@](=O)(OC[C@H]1O[C@@](C#N)(c2ccc3c(N)ncnn23)[C@H](O)[C@@H]1O)Oc1ccccc1 [remdesivir]
[4]
  cell toxicity in the CPE counter assay: no apparent cytotoxicity
[16]
  cytotoxicity in EpiAirway: without any cytotoxicity
[17]
  reduction of viral titers: highly effective in reducing viral titers
[8]
  EC50: 7.04 µM
